Here are results for one compound from ChEMBL document CHEMBL4725346, “Syntheses and Evaluation of New Bisacridine Derivatives for Dual Binding of G-Quadruplex and i-Motif in Regulating Oncogene c-myc Expression” (J Med Chem, 2020).

In data set [1] the test system is SiHa. Nature of the data set: Induction of apoptosis in human SiHa cells assessed as early apoptotic cells at 1.2 uM after 24 hrs by annexin V/FITC-propidium iodide staining-based flow cytometric method ( Rvb = 0.3%). The format is functional.
In data set [2] the test system is Huh-7. Nature of the data set: Antiproliferative activity against human Huh-7 cells after 48 hrs by MTT assay. Particulars: Huh-7, 48 h. The format is functional, cell-based. The method in brief: (§1)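 Cells seeded at 5.0×10^3 per well, pre-incubated 12 h at 37 °C, 5% CO2, then exposed to compounds for 48 h; DMSO-only control. MTT (2.5 mg/mL) added for 4 h, formazan dissolved in DMSO, absorbance at 570 nm. Each dose tested in triplicate; IC50 from percentage survival relative to negative control.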
In general terms: Formazan colour is commonly taken as a measure of viable cells.

For data set [3], the system named is SiHa. Nature of the data set: Induction of apoptosis in human SiHa cells assessed as increase in cleaved caspase-9 level incubated for 24 hrs by Western blot analysis. The data set is classed as functional, cell-based. Particulars: dose microM 0.6-2.4, time 24.0 hrs. A general note: In western blotting, separated proteins are transferred to a membrane and probed.

For data set [4], the system named is SiHa. Nature of the data set: Inhibition of colony formation in human SiHa cells at 0.5 to 2 uM incubated for 9 days by crystal violet staining. Particulars: dose microM 0.5-2, time 9.0 day. The format is functional, cell-based. The method in brief: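 SiHa cells seeded at 500/well, pre-cultured 24 h at 37 °C/5% CO₂, then treated 9 days with compound at several concentrations. Cells washed with PBS, fixed 10 min in ice-cold methanol, stained 30 min with 0.5% crystal violet, dried and photographed.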

Data set [5] can be described thus: Toxicity in BALB/c nude mouse xenografted with human SiHa cells assessed as effect on body weight at 15 mg/kg, ip administered once per 2 days for 18 days. The format is organism-based. Particulars: in vivo, 432 h, time 18 day. The method in brief: (§2)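 SiHa tumour fragments passaged from donor mice implanted in the underarm of female BALB/c nude mice (six per group). Compound given at 15 mg/kg ip once every two days for 18 days, with saline and cisplatin 0.2 mg/kg control groups. Body weight recorded every two days; at day 18 mice were sacrificed and organs weighed.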
A general note: A xenograft is tissue or cells of one species grown in another, often human tumour cells in immunodeficient mice.

Data set [6] has as its system Raji. Nature of the data set: Induction of cell cycle arrest in human Raji cells assessed as accumulation of cells at G2/M phase at 0.15 to 0.6 uM after 24 hrs by propidium iodide staining based flow cytometry. Particulars: dose microM 0.15-0.6, time 24.0 hrs. The data set is classed as functional.
For data set [7], the system named is SiHa. In words: Antitumor activity against human SiHa cells xenografted in BALB/c nude mouse assessed as reduction in tumor weight at 15 mg/kg, ip administered once per 2 days for 18 days relative to control. The format is functional. Particulars: time 18 day. Also noted: scale not given: the % may be the effect or the level left. In a few lines: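 SiHa tumor fragments from donor xenografts (grown to about 1,000 mm³) implanted in the underarm of female BALB/c nude mice; six per group. Dosed ip once every two days for 18 days, saline as negative control, cisplatin 0.2 mg/kg as positive control. Tumor volume = length × width²/2. Tumors weighed at sacrifice.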

A short description of data set [8]: Toxicity in BALB/c nude mouse xenografted with human SiHa cells assessed as effect on liver weight at 15 mg/kg, ip administered once per 2 days for 18 days. The data set is classed as organism-based. Particulars: in vivo, 432 h, time 18 day. The method in brief:
as §2

In data set [9] the test system is SiHa. Nature of the data set: Induction of cell cycle arrest in human SiHa cells assessed as accumulation of cells at G0/G1 phase at 0.60 uM after 24 hrs by propidium iodide staining based flow cytometry (reference value: 42.28%). The format is functional. Particulars: dose 0.6 µM.
Data set [10] deals with Quadruplex DNA. In words: Binding affinity to c-myc mutated promoter G-quadruplex/i-motif (unknown origin) expressed in human SiHa cells assessed as reduction in c-myc transcription by measuring decrease in ratio of renilla/firefly luciferase activity at 0.025 to 0.1 uM after 48 hrs by dual-luciferase reporter assay. The format is cell-based. Particulars: dose microM 0.025-0.1, time 48.0 hrs. The method in brief: (§3)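 SiHa cells transfected with 200 ng psiCHECK2 plasmid carrying wild-type, mutant or deleted c-myc promoter. Compounds added 8 h after transfection, then incubated 48 h at 37 °C. Cells washed with ice-cold PBS; Renilla/firefly activity ratio read by dual-luciferase assay.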

The nature of data set [11]: Binding affinity to 5'-biotin labeled c-myc promoter i-motif DNA Py33 (unknown origin) by UV titration method.
For data set [12], the system named is Quadruplex DNA. In words: Binding affinity to c-myc promoter G-quadruplex/i-motif in human SiHa cells assessed as reduction in c-myc mRNA level at 2.5 uM incubated for 24 hrs by qRT-PCR analysis. The format is cell-based. Also noted: scale not given: the % may be the effect or the level left. The method in brief:
(§4)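 SiHa cells at 0, 0.625, 1.25 and 2.5 μM for 24 h; DMSO control. Total RNA extracted with TRIzol. 1.5 μg RNA reverse-transcribed with oligo dT18 and M-MLV (42 °C 60 min). PCR of 30 cycles (95/58/72 °C), products run on 1.2% agarose. β-actin as internal control; three repeats.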

The nature of data set [13]: Stabilization of c-myc promoter i-motif DNA Py33 (unknown origin) assessed as reduction in appearance of random coil confirmation at pH 5.5 by CD spectroscopy. The method in brief: (§5)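 Py33 at 1 µM in 1× BPES pH 5.5 (pH 6.8 random-coil reference), with or without ligand. Annealed at 95 °C for 5 min, cooled, kept at 4 °C overnight. CD spectra in a 4 mm cuvette over 230–350 nm, three scans averaged, buffer-corrected; peaks followed at 288 and 260 nm.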

Data set [14] relates to A549. Nature of the data set: Antiproliferative activity against human A549 cells after 48 hrs by MTT assay. The format is functional, cell-based. Particulars: A549, 48 h. The method in brief: as §1
In data set [15] the test system is CA46. Nature of the data set: Induction of cell cycle arrest in human CA46 cells assessed as accumulation of cells at G2/M phase at 0.15 to 0.6 uM after 24 hrs by propidium iodide staining based flow cytometry. The format is functional. Particulars: dose microM 0.15-0.6, time 24.0 hrs.
Data set [16] deals with Quadruplex DNA. Nature of the data set: Binding affinity to 5'-biotin labeled c-myc promoter G-quadruplex DNA Pu27 (unknown origin) by surface plasmon resonance method. The format is nucleic-acid assay. In a few lines: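 SPR: 5'-biotin DNA diluted to 1 μM and captured (1000 RU) on a sensor chip, with a blank cell as reference. Running buffers: Py33 in 20 mM MES pH 5.8, 100 mM KCl, 0.05% Tween-20; Pu27 and duplex in 50 mM Tris-HCl pH 7.4, 100 mM KCl. Six ligand concentrations serially diluted from DMSO stock. Association 260 s, dissociation 300 s at 25 °C; NaOH regeneration; blank sensorgrams subtracted.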

Data set [17] can be described thus: Stabilization of c-myc promoter i-motif DNA Py33 (unknown origin) assessed as decrease in negative peak intensity at pH 5.5 measured at 260 nanometer by CD spectroscopy. The method in brief:
as §5

The subject of data set [18] is SiHa. In words: Induction of apoptosis in human SiHa cells assessed as early apoptotic cells at 0.6 uM after 24 hrs by annexin V/FITC-propidium iodide staining-based flow cytometric method ( Rvb = 0.3%). The data set is classed as functional.
The test system of data set [19] is SiHa. Nature of the data set: Induction of apoptosis in human SiHa cells assessed as late apoptotic cells at 2.4 uM after 24 hrs by annexin V/FITC-propidium iodide staining-based flow cytometric method ( Rvb = 0.4%). The format is functional.
Data set [20] has as its system Quadruplex DNA. Nature of the data set: Binding affinity to c-myc wild-type promoter G-quadruplex/i-motif (unknown origin) expressed in human SiHa cells assessed as reduction in c-myc transcription by measuring decrease in ratio of renilla/firefly luciferase activity after 48 hrs by dual-luciferase reporter assay. Particulars: dose microM 0.025-0.1, time 48.0 hrs. The format is cell-based. The method in brief: as §3

Data set [21] has as its system Quadruplex DNA. Nature of the data set: Binding affinity to c-myc promoter G-quadruplex/i-motif in human SiHa cells assessed as reduction in c-myc mRNA level incubated for 24 hrs by qRT-PCR analysis. The format is cell-based. Particulars: dose microM 0.625-2.5, time 24.0 hrs. In a few lines: as §4
The test system of data set [22] is SiHa. In words: Induction of cell cycle arrest in human SiHa cells assessed as accumulation of cells at G2/M phase at 0.15 uM after 24 hrs by propidium iodide staining based flow cytometry (reference value: 29.71%). The data set is classed as functional.

Active and inactive are the calls of the source. The calls are words filed in the database; no cut-off is given here.

A word on the IC50: it is the point on the concentration scale where inhibition reaches its midpoint. The term Kd denotes the concentration at which binding is half-saturated. `Cc1ccc2nc3ccc(C)cc3c(NCCCNCCNCCCNc3c4cc(C)ccc4nc4ccc(C)cc34)c2c1`: the Activity in data set [1] was 43.2%; in data set [3], “Dose-dependent effect”; in data set [5], “Non-Toxic”; in data set [7], 41.6%; in data set [8] it was “Non-Toxic”; in data set [9] it was 16.87%. In addition, the Activity was less than 76.9% in data set [12]; 18.1% in [18]; 27.5% in data set [19]; “Dose-dependent effect” in data set [20]; “Dose-dependent effect” in [21]; 34.13% in data set [22]. The values for the IC50 in data set [2] and in data set [14] were 160 nM and 180 nM, respectively. For the same compound, the inhibition result in [4] is “Active”. The outcome in [6], in [11], in [13] and in data set [17] was Active. In addition, the result in data set [10] and in data set [15] was inactive. In addition, in data set [16], the dissociation constant Kd is 7.7 µM.
